These results are taken from ChEMBL document CHEMBL5096209, “Structure-Activity Studies of 3,9-Diazaspiro[5.5]undecane-Based γ-Aminobutyric Acid Type A Receptor Antagonists with Immunomodulatory Effect” (J Med Chem, 2021).

The source made the active and inactive calls. The calls are words filed in the database; no cut-off is given here.

The target of test [1] is GABA-A receptor; anion channel. The test can be described thus: Displacement of [3H]-muscimol from rat cortical synaptic membrane GABAA receptor assessed as inhibition constant by microscint-scintillation method. The class given is cell membranes, Cortex. The essentials:
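Rat cortical synaptic membranes, washed repeatedly in 50 mM Tris-HCl pH 7.4, 70–80 μg protein. Incubated at 0 °C with 5 nM [3H]-muscimol (final) and a range of test concentrations, then filtered and counted by scintillation. Nonspecific binding defined with 1.0 mM GABA. IC50 converted to Ki by Cheng–Prusoff, triplicate, three independent experiments.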
On the technique in general: Loss of bound radioactivity is the signal in a displacement assay; it reports binding, not function.

Test [2] can be described thus: Antiproliferative activity against human CD8-positive T cells at 33 uM measured after 96 hrs by flow cytometry analysis relative to control. The class given is functional, CD8-positive T cell. The essentials: (§1)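 Human PBMC were isolated from leukocyte cones by density gradient centrifugation and frozen. After overnight high-density culture at 1×10^7 cells/ml, cells were labelled with 5 μM CFSE for 10 min at room temperature and stimulated with soluble anti-CD3 (OKT3) at 100 pg/mL. Culture ran 96 h. Proliferating CD4+ and CD8+ cells were scored by CFSE flow cytometry against a PBS control. n≥6 independent experiments; one-way ANOVA with Tukey.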

Test [3] is described as follows: Antiproliferative activity against human CD4+ve T cells at 33 uM measured after 96 hrs by flow cytometry analysis relative to control. The class given is functional, CD4+ve Th. The essentials:
as §1
For orientation: In flow cytometry, cells or beads pass a laser one at a time.

A further test concerns CD8-positive T cell. Description: Antiproliferative activity against mouse CD8-positive T cells at 100 uM measured after 48 hrs by flow cytometry analysis. The class given is functional, cell-based. The gist of the method:
(§2)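 Splenocytes came from female wild-type BALB/c mice and were red-cell lysed. They were labelled with 5 μM CFSE for 10 min at room temperature and activated with soluble anti-mouse CD3 (145.2C11) at 33 ng/mL. Culture ran 48 h in RPMI with 10% FCS and 2 μM 2-mercaptoethanol. Percent proliferating CD4+ and CD8+ cells was read by flow cytometry. n≥6 independent experiments; one-way ANOVA with Tukey.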

Test [4] deals with CD4+ve Th. The test can be described thus: Antiproliferative activity against mouse CD4+ve Th cells at 100 uM measured after 48 hrs by flow cytometry analysis. The class given is functional, cell-based. The essentials:
as §2

Test [5] in a line: Induction of cell proliferation of human CD8-positive T cells at 100 uM measured after 96 hrs by flow cytometry analysis relative to control. The class given is functional. The gist of the method:
(§3)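 Rescue format on human PBMC. Cells were CFSE-labelled (5 μM), stimulated with anti-CD3 OKT3 at 100 pg/mL, and treated with alprazolam 33 μM plus test agent at 100 μM. Culture ran 96 h. Proliferating CD4+ and CD8+ T cell percentages were measured by flow cytometry. Vehicle controls (methanol, DMSO) were included. n≥6 independent experiments; one-way ANOVA with Tukey.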

Test [6] deals with CD4+ve Th. Description: Induction of cell proliferation of human CD4+ve Th cells at 100 uM measured after 96 hrs by flow cytometry analysis relative to control. The class given is functional. The essentials:
as §3

A word on the Ki: it is a dissociation constant, usually derived from enzyme kinetics or from competition with a known ligand. As usually defined, the pKi is the Ki on a negative log10 scale, so that one unit is a factor of ten.

On to `CC(=O)N1CCC2(CCNCC2)CC1`, for which the Ki in test [1] was greater than 100 µM.

On to `Nc1ccc(C(=O)N2CCC3(CCNCC3)CC2)cc1`, for which, in test [1], the Ki was 0.71 µM and the pKi amounted to 6.16.

Take `O=C(c1cccc(O)c1)N1CCC2(CCNCC2)CC1`: in test [1], the Ki stood at 0.34 µM and the pKi turned out to be 6.49.

`Cc1ccccc1C(=O)N1CCC2(CCNCC2)CC1`: the Ki in test [1] was determined as 4.2 µM.

Turning to `COC(=O)N1CCC2(CCNCC2)CC1`, in test [1], the Ki came out at 37 µM.

Take `O=C(c1ccc(O)cc1)N1CCC2(CCNCC2)CC1`: in test [1], the Ki was 0.86 µM and the pKi was determined as 6.08.

In the case of `Cc1cccc(CN2CCC3(CCNCC3)CC2)c1`, the inhibition constant Ki in test [1] is greater than 200 µM.

On to `O=C(c1ccccc1)N1CCC2(CCNCC2)CC1`, for which the Ki in test [1] was 1.4 µM.

`O=C(c1cccc(OCc2cccs2)c1)N1CCC2(CCNCC2)CC1`: the Ki in test [1] was 1 µM.

As to `O=C(c1ccc(Br)cc1)N1CCC2(CCNCC2)CC1`, the Ki in test [1] is 0.23 µM.

Regarding `O=C(c1ccccc1Br)N1CCC2(CCNCC2)CC1`, the Ki in test [1] was 2.7 µM.

Regarding `O=C(c1ccc(C(F)(F)F)cc1)N1CCC2(CCNCC2)CC1`, the inhibition constant (Ki) in test [1] was 2.2 µM.

`O=C(c1cccc(Br)c1)N1CCC2(CCNCC2)CC1`: the Ki in test [1] is 0.3 µM.

For `O=C(c1ccc(OCc2ccccc2)cc1)N1CCC2(CCNCC2)CC1`, the Ki in test [1] was 1 µM.

As to `O=C(c1cccc([N+](=O)[O-])c1)N1CCC2(CCNCC2)CC1`, the Ki in test [1] stood at 1.5 µM.

On to `O=C(c1ccc([N+](=O)[O-])cc1)N1CCC2(CCNCC2)CC1`, for which the Ki in test [1] is 9.4 µM.

`O=C(c1cccc(OCc2ccccc2)c1)N1CCC2(CCNCC2)CC1`: the Ki in test [1] stood at 1 µM.

On to `Nc1cccc(C(=O)N2CCC3(CCNCC3)CC2)c1`, for which, in test [1], the Ki is 1.2 µM.

Turning to `Cc1nnc2n1-c1ccc(Cl)cc1C(c1ccccc1)=NC2` [ALPRAZOLAM], the Activity in test [2] is listed as 34.8%; in test [3] it was 35.7%. Also, the result in the test with CD8-positive T cell and in the test with CD4+ve Th [4] was Active.

Turning to `Brc1ccc(CN2CCC3(CCNCC3)CC2)cc1`, the Ki in test [1] amounted to 27 µM.

Regarding `C[N+]1(C)CCc2cc3c(cc2[C@H]1[C@@H]1OC(=O)c2c1ccc1c2OCO1)OCO3.[I-]`, the Activity (in test [5]; in the test on CD4+ve Th [6]) was 20% throughout.
